Compound activity deposited in PubChem by Broad Institute.
In the library only some 3.6% were active in any assay of this set; here they are far more common.
HIF act: HIF pathway transcriptional activators, primary screen, cell-based, U2OS HRE-luciferase, luminescence. actives 0.32% (n = 300,000). activation, % at 7.5 µM (by protocol). AID 1910, 2009. U2OS HRE-luciferase reporter; normalized: DMSO 0%, desferrioxamine 100%;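 active means mean activation of at least 10% of the iron chelator positive control signal, with at least half of replicates also reaching 10%; inconclusive means mean and replicate majority disagree about reaching 10%; inactive means mean and most replicates under 10%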
Beta cell apopt: inhibitors of cytokine-induced beta cell apoptosis, primary screen, luminescence; INS-1E cytokine-induced death, ATP luminescence, 48 h; percent of positive-control rescue, neutral wells zero; protection from apoptosis, % (no concentration beside the values); actives 0.8% (n = 300,000);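 active means Every replicate reaches about 75%, or at least half do and their mean reaches it too, limit read from the data; inconclusive means At least half of replicates reach the limit but their mean does not; inactive means Under half of replicates reach the limit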;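 further: 0% = cytokine-treated negative control wells and 100% = positive control rescue; higher means more ATP so stronger rescue from cytokine killing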
SKKanGAS inh: S. pyogenes SKKanGAS growth inhibitors in kanamycin, primary screen, streptokinase expression inhibitor project, SKKanGAS strain, BacTiter-Glo luminescence; 6 h; inhibition, % at 7.5 µM; actives 1.3% (n = 300,000); AID 1662, 2009;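 active means mean replicate score, as percent of positive control median, at least 50; inconclusive means mean below 50 but one replicate at or above 50; inactive means mean and every replicate below 50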;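 further: strain carries kanamycin resistance gene driven by streptokinase promoter and grows in 40 µg/ml kanamycin; loss of luminescence reflects streptokinase promoter inhibition or plain growth inhibition; 0% = median of DMSO wells and 100% = positive control at its reference dose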
PfHsp90 yeast 2: growth inhibition of PfHsp90-expressing yeast, primary screen, antimalarial PfHsp90 inhibitor project, S. cerevisiae, BacTiter-Glo luminescence, single point, set 2; inhibition, % at 9.4 µM; BacTiter-Glo ATP, 48 h; yeast lacking PDR1 and PDR3 efflux regulators; actives 0.32% (n = 310,000);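 active means every replicate shows inhibition above about 80%, whatever the replicate mean, limit read from the data; inconclusive means mean inhibition reaches the set limit but some replicate falls short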;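 further: 0% = DMSO neutral controls and 100% = 20 µM radicicol positive controls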
CSC inhib: cancer stem cell viability inhibitors, primary screen, luminescence; inhibition, % at 7.5 µM; actives 1.1% (n = 300,000); cancer stem cell-like cells viability; in the data active means inhibition above about 75%; inconclusive means no clear call, values can overlap the other calls; tested in HMLE shEcad cells
T cruzi inh: inhibitors of intracellular T. cruzi growth, primary screen, luminescence, NIH3T3 host cells; actives 1.4% (n = 300,000); T. cruzi beta-gal in NIH3T3, 90 h; AID 1885, 2009; inhibition, % (no concentration beside the values);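 active means mean inhibition across valid replicates above about 55%, limit read from the data; inconclusive means mean below that limit but half or more replicates reach it; inactive means mean below it, under half of replicates reach it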;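 further: signal also drops with host cell toxicity which is not excluded here; 0% = plate median of DMSO wells and 100% = zero luminescence signal; higher percent means less beta-gal luminescence so fewer parasites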
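System – NIH/3T3 host cells with β-galactosidase reporter T. cruzi · Doses – single 50 nL compound addition per well in DMSO · Reagent – 5000 T. cruzi trypomastigotes/well · Medium – Low-serum DMEM with 2% FBS · Timing – ≥90 h infection period, 3 h prior cell attachment · Evaluation – parasite load inhibition, % · Technique – GalScreen luminescence, 60 min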
* = called active by the depositor; ? = inconclusive; nt = no result given; ! = not active in a repeat.

SMILES | HIF act | Beta cell apopt | SKKanGAS inh | PfHsp90 yeast 2 | CSC inhib | T cruzi inh
Cc1ccc2ncnc(Nc3ccc(C)c(C)c3)c2c1 | 0.3 | 18.2 | -3.3 | -44.9 | 79.9* | 3.2
Oc1ccc(C[C@@H]2CNC(=S)N2CCCCC2CCCCC2)cc1 | 3.0 | -3.3 | 25.0 | -36.2 | 115.0* | 33.1
O=C(NCC1COc2ccccc2O1)c1cccc(S(=O)(=O)NCc2ccccc2)c1 (stereo not drawn) | -0.1 | 104.6* | -2.6 | -0.6 | 18.7 | 22.7
CC(Oc1ccc(Br)cc1)C(=O)Nc1nc(-c2ccccn2)cs1 (stereo not drawn) | 1.1 | nt | 86.8* | nt | 89.1* | 68.7*
Cc1cc(C)c(C)c(S(=O)(=O)N2CCN(c3ccccn3)CC2)c1C | -0.1 | -15.9 | 6.8 | 12.5 | -10.8 | 24.1
Cc1ccccc1NC(=O)CSc1ccc(-c2ccccn2)nn1 | -0.3 | -3.6 | -5.2 | 23.9 | 4.0 | 5.5
O=C(N/N=C/c1ccc(O)c2ncccc12)c1cccc(Br)c1 | 2.4 | 108.8* | 15.4 | 104.2* | -0.7 | 60.5*
C/C(=N\NC(=O)COc1ccccc1-c1ccccc1)c1cccnc1 | 0.1 | -1.0 | 3.8 | 2.2 | -10.0 | 1.5
O=C(c1cc(-c2ccccc2Cl)nc2ccccc12)N1CCN(c2ccccn2)CC1 | nt | 97.8* | nt | nt | 8.6 | nt
CCOC(=O)C1=C(c2ccccc2)N=c2s/c(=C\c3cccc(O)c3)c(=O)n2C1c1cccs1 (stereo not drawn) | -0.3 | 20.3 | 54.0* | nt | 99.1* | 21.6
Cc1ccc(CN2CCN(Cc3ccc(-n4cccn4)cc3C)CC2CCO)cc1 (stereo not drawn) | -0.1 | 2.4 | 2.0 | -11.5 | -1.8 | 61.9*
CCN1CCN(C(c2ccc(C(F)(F)F)cc2)c2ccc3cccnc3c2O)CC1 (stereo not drawn) | 6.2 | 86.4* | 99.8* | 120.5* | 104.5* | 40.0
CCOc1ccc(NC(=O)CCSc2nc3c(c(CC)c2C#N)C(=O)CC(C)(C)C3)cc1 | 0.0 | -5.5 | 7.3 | 5.1 | 27.6 | 55.0*
Cc1cc(NS(=O)(=O)c2ccc(NC(=S)NC(=O)/C=C/c3ccccc3)cc2)no1 | -1.0 | -3.5 | 12.8 | 6.6 | 8.4 | -4.8
O=C(NCCc1cn2ccccc2n1)c1cc(COc2ccc3ncccc3c2)on1 | 0.9 | 104.1* | -8.6 | 3.2 | 3.6 | -87.8
c1cc2c(cc1OCCNC1CCCC1)CCC2 | -0.1 | -9.7 | -7.5 | nt | -4.0 | -21.3
COc1cccc(C(=O)NC(C)C(c2cccs2)N2CCOCC2)c1 (stereo not drawn) | 0.0 | 3.5 | -2.6 | 9.7 | 15.8 | 1.0
O=C(c1cccc(F)c1)N1CCN(C(=O)C(c2ccccc2)c2ccccc2)CC1 | -0.3 | -1.3 | -0.5 | -0.9 | -8.6 | 2.0
CC(CNC(=O)CN(C)CC(=O)Nc1ccccc1Br)c1ccccc1 (stereo not drawn) | nt | nt | nt | -20.0 | nt | nt
COc1ccc(C(=O)N/N=C/c2ccc(OC(=O)c3ccccc3)cc2)cc1 | 0.0 | 0.9 | 2.7 | -18.9 | 12.4 | -1.0
CN(C)CC(C)(C)CNC(C(=O)Nc1ccc(Cl)cc1C(F)(F)F)c1ccccc1 (stereo not drawn) | 0.0 | 0.9 | 2.5 | 3.8 | 24.6 | 28.0
CC1CCN(C(=O)c2ccc(CNS(=O)(=O)c3ccc(C(C)(C)C)cc3)cc2)CC1 | nt | 2.5 | nt | -13.2 | 16.3 | nt
Cc1c(Cl)cccc1NC(=S)N/N=C/c1ccccc1Cl | 40.7* | 4.7 | -14.8 | nt | -12.0 | -32.2
Cc1csc2ncnc(NC3CCN(Cc4ccccc4)CC3)c12 | 0.0 | 107.4* | -2.4 | -12.9 | -4.3 | 9.2
c1cncc(-c2nc3ccccc3s2)c1 | 2.1 | 1.7 | -5.0 | 9.7 | -0.2 | -3.5
SMILES | HIF act | Beta cell apopt | SKKanGAS inh | PfHsp90 yeast 2 | CSC inhib | T cruzi inh
COc1cccc(NC(=O)CC(=O)c2ccccc2)c1 | 2.7 | -5.4 | 1.2 | -23.2 | -3.3 | -11.6
C/C(Cn1nnc([N+](=O)[O-])n1)=N\NC(=O)c1ccccc1Cl | 0.3 | 79.5* | 0.7 | -15.3 | 17.0 | 56.3*
CCC(=O)c1ccc(OCC(=O)Nc2cccc(S(=O)(=O)N3CCCCCC3)c2)cc1 | nt | nt | nt | -15.2 | nt | nt
O=C(Nc1ccc2c(c1)N(S(=O)(=O)c1cccs1)CCC2)c1c(F)cccc1Cl | -1.1 | 14.6 | 51.2* | 19.6 | nt | 17.2
COc1ccc(C(=O)NN/C(C)=C/C(=O)C(F)(F)C(F)(F)C(F)(F)F)cc1 | 0.4 | 78.9* | 10.9 | -3.6 | 122.8* | 2.0
COc1cc(CN2CCC(n3nccc3NC(=O)C3CCOC3)CC2)ccc1F (stereo not drawn) | 0.1 | -1.7 | -4.7 | 5.2 | 1.2 | -14.7
O=C(N/N=C/c1ccncc1)c1ccccc1OCc1ccc(Br)cc1 | 0.6 | 7.6 | -11.5 | 16.6 | 49.3 | 70.7*
Cc1cc(CSc2ccc(Cl)cc2)ccc1N | nt | nt | nt | -18.7 | nt | nt
Cc1cc(C)cc(C(=O)NC(=S)Nc2ccc(Cc3ccncc3)cc2)c1 | 0.4 | -4.9 | 2.9 | 20.1 | 18.3 | 22.7
CCN(C(=O)COC(=O)c1ccc(=O)n(Cc2ccccc2)n1)C1CCS(=O)(=O)C1 (stereo not drawn) | nt | nt | nt | 31.2 | nt | nt
C[C@H]1[C@@H](c2ccccc2)Oc2ccc(Cl)cc2S(=O)(=O)N1Cc1ccc(F)cc1F | nt | nt | nt | -6.1 | nt | nt
CCOC(=O)c1sc(-c2ccc(C(F)(F)F)cc2)nc1O | 1.2 | -16.6 | 29.0 | 105.8* | 0.8 | -1.6
COc1cc(N=c2ssnc2Cl)c(OC)cc1Cl | -0.5 | 3.1 | -0.2 | 90.9*! | 23.3 | -2.8
CC(C)(C)n1[nH]c2c3c(ccc2c1=O)C(=O)c1ccccc1C3=O | -0.8 | 85.8* | 25.8 | nt | 48.3 | 1.2
Cc1[nH]ccc(=O)c1OCc1c(Cl)cccc1Cl | 0.3 | nt | -1.3 | 50.4 | -19.3 | -1.7
Cc1ccc(CNC(=O)CN2C(=O)COc3ccc(C)cc32)cc1 | 0.1 | -2.8 | -0.1 | 22.7 | -9.2 | -2.1
CC(C)CN(C(=O)COC(=O)C12CC3CC(CC(C3)C1)C2)c1c(N)n(Cc2ccccc2)c(=O)[nH]c1=O | 0.0 | 98.7* | 0.7 | 10.6 | 22.6 | 5.8
COc1ccc2c(c1)c(CC(=O)Nc1ccc(C(C)=O)cc1)c(C)n2C(=O)c1ccc(Cl)cc1 | 0.2 | 0.9 | 26.0 | 5.1 | -16.5 | 35.5
CCC(C)[C@H]1CNCCN1CCC12CC3CC(CC(C3)C1)C2 (stereo partly drawn) | nt | 7.5 | nt | 3.4 | 21.8 | nt
